# Screens from PubChem BioAssay.
# Hits are enriched below; roughly 2.5% of the tested compounds scored in any of these assays.
# PHOSPHO1 block: blocks human PHOSPHO1 phosphatase activity; Q8TCT1; recombinant PHOSPHO1, absorbance phosphatase assay; inhibition, % at 13.3 µM; 290,000 tested, 1.1% active; AID 1565; in the data active = inhibition above about 60%
# PfG6PD inh: PfG6PD (Plasmodium falciparum) enzyme inhibition; inhibition, % at 20 µM; 350,000 tested, 0.78% active; PfGluPho enzyme, NADPH resazurin-diaphorase fluorescence; AID 504690;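 active = inhibition reaching at least a set limit at 20 µM in the primary screen, cut at about 59% in these data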;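 note: 0% = DMSO wells with substrate and 100% = DMSO wells lacking glucose-6-phosphate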
# EP2 antag: blocks the human prostaglandin E2 receptor EP2; P43116; C6 glioma cells expressing human EP2, cAMP TR-FRET; cells stimulated with saturating PGE2; inhibition, % at 25 µM; 260,000 tested, 0.52% active; AID 1422;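 active = percent inhibition above 40 after rounding to a whole number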;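 note: rat C6 glioma host cells with rolipram phosphodiesterase inhibitor present; the protocol text gives 20 µM as final concentration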
# Tb hexokinase: blocks Trypanosoma brucei hexokinase 1 activity; recombinant TbHK1, G6PDH-coupled NADH A340; inhibition, % at 10 µM; 220,000 tested, 0.11% active;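 active = inhibition of 50% or more in the single-dose primary screen; inactive = inhibition below 50%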
# EP2 mod: modulates human prostaglandin E2 receptor EP2 signaling; P43116; EP2-expressing cells, cAMP HTRF FRET, PGE2 co-stimulation; induction, % at 25 µM; 260,000 tested, 0.83% active;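 active = compounds whose cAMP rise, as percent of the full-agonist control response, exceeds 60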;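 note: rat C6 glioma line stably carrying human EP2 under a CMV promoter; the protocol text gives 20 µM as final concentration; 100% = response of wells given 1 µM PGE2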
# HKDC1 inh: blocks human hexokinase HKDC1 activity; 340,000 tested, 0.16% active; inhibition, % at 20 µM; Q2TB90; AID 493160; recombinant HKDC1, G6PDH/diaphorase resazurin coupled fluorescence;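 active = inhibition above about 35% when tested at 20 µM, limit read from the data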;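 note: plate controls were DMSO wells with enzyme for no effect and DMSO wells lacking enzyme for full effect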
# Target sequence (Q2TB90 whole entry, looked up): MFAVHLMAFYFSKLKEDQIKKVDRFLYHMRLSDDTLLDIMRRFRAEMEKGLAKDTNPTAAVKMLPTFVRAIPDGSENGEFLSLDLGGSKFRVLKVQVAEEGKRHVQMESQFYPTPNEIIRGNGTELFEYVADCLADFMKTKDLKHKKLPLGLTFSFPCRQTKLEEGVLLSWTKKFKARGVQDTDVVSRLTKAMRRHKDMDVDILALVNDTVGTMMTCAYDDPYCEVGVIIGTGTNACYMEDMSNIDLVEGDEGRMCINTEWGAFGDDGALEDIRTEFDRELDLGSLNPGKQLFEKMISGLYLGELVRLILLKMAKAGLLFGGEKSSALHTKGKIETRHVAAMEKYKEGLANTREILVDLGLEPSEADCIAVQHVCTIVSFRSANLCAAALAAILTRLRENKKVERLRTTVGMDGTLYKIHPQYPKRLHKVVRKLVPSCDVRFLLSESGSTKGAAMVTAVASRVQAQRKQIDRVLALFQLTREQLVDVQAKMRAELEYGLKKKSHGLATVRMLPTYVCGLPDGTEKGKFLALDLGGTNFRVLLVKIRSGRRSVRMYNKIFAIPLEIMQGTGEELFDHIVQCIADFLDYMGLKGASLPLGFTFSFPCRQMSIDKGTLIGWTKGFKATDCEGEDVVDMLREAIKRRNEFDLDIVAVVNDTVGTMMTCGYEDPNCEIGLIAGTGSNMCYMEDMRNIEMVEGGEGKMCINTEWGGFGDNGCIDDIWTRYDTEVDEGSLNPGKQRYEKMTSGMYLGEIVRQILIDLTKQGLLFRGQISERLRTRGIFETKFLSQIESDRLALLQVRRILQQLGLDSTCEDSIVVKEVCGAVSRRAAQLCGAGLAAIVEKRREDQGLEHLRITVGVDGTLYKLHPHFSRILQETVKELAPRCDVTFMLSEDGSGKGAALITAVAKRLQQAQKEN
#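 Test system: HK5 enzyme. Quantity: 5 µg/mL HK5 final. Reagent: glucose and ATP substrates. Schedule: 90 min reaction incubation at room temperature, dark. Technique: resazurin-to-resorufin fluorescence via G6PDH and diaphorase coupling, 525/613 nm. Control set: DMSO wells with and without enzyme mix.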
# * hit, by the source's call; · = no result shown.
SMILES,PHOSPHO1 block,PfG6PD inh,EP2 antag,Tb hexokinase,EP2 mod,HKDC1 inh
CCn1c2ccccc2c2cc(NC(=O)CSc3nnc(-c4ccc(OC)c(OC)c4)n3N)ccc21,44.7,3.7,5.7,-17.7,-63.5,6.7
N#Cc1ccc(N2CCOCC2)cc1C#N,·,·,8.5,·,2.3,·
CCOCCCNC(=O)C(=O)NCc1ccc2c(c1)OCO2,·,·,7.6,·,4.5,·
O=C(CN1CCC(n2cnc3cccnc32)CC1)NCc1cccs1,·,·,8.0,·,-0.9,·
Cc1cc(C)n2nc(SC(C)C(=O)NCc3ccco3)nc2n1 (stereo not drawn),63.7*,9.8,8.1,45.3,20.1,-0.2
CCc1cc2c(NCC3CCCO3)ncnc2s1 (stereo not drawn),-1.5,2.5,4.6,0.6,-10.5,4.1
CCC(=O)c1cn(CC(=O)N2CCc3ccccc3C2)c2ccccc12,·,·,5.9,·,-13.7,·
COc1cccc(C(=O)COc2ccccc2-c2ccccc2)c1,-2.0,15.4,8.1,34.6,61.2*,-10.3
Cc1cc(C(=O)CSc2nnc(N)s2)c(C)n1CCc1ccc(F)cc1,-54.7,3.4,13.4,0.3,-15.4,-2.2
CCOc1cccc(/C(O)=C2/C(=O)C(=O)N(CCCOC)C2c2cccnc2)c1 (stereo not drawn),·,·,14.7,·,-2.7,·
COc1ccc(C)cc1NC(=O)C(Sc1nnnn1C)c1ccccc1 (stereo not drawn),5.8,-7.4,5.4,2.0,26.0,-10.4
O=C(/C=C/c1ccccc1)NC(=S)NNC(=O)Cc1cccs1,1.1,-12.7,10.8,4.9,-46.8,-5.1
CCN(CC)S(=O)(=O)c1ccc(OC)c(NC(=O)COc2ccc3c(C)cc(=O)oc3c2)c1,-1.3,16.5,66.5*,-20.8,9.6,-3.2
O=C(Cc1ccccc1)NNC(=S)NC(=O)c1cccs1,85.9*,-1.1,4.6,-6.1,4.2,4.6
Cc1cc(C)c2nc(SCC(=O)Nc3nc(C)c(C)s3)c(C)cc2c1,·,·,8.8,·,2.1,·
C=CCCC(=O)Nc1nc(C)c(-c2csc(Nc3cc(OC)ccc3OC)n2)s1,71.9*,17.8,23.6,-12.7,18.1,1.4
CN(C)C(=O)CSc1nc(-c2ccccc2)nc2c1CCCC2,-3.5,6.2,4.7,49.3,-24.2,-6.6
CC(C)=C[C@@H]1C[C@H](C)[C@H]2CC[C@H](C)c3c(O)c(O)c(C)c1c32,·,79.1*,·,·,·,21.1
CCOC(=O)c1ccc(NC(=O)CN2CCC(c3nc4ccccc4[nH]3)CC2)cc1,·,·,5.1,·,-48.4,·
Fc1cccc(C[n+]2csc3ccccc32)c1,-24.1,54.7,2.1,20.5,36.2,-1.3
CC(=O)c1sc2nc(-c3cccs3)ccc2c1N,73.1*,27.1,9.2,-33.6,-20.8,8.8
COC(=O)c1ccc2c(=O)n(CCN3CCOCC3)c(SCC(=O)C(C)(C)C)nc2c1,36.3,0.4,0.2,-15.9,48.9,-8.8
Cc1ccc(NC(=S)Nc2cccc(-c3n[nH]c(=S)o3)c2)cc1,-85.1,-9.6,41.7*,-7.1,-24.2,4.3
S=c1[nH]nc(-c2ccncc2)n1Cc1ccccc1,87.7*,24.5,12.6,-2.2,6.4,-10.8
COCCn1c(=NC(=O)C2COc3ccccc3O2)sc2cc(S(N)(=O)=O)ccc21 (stereo not drawn),-5.1,6.8,58.4*,-4.3,-50.6,14.6
SMILES,PHOSPHO1 block,PfG6PD inh,EP2 antag,Tb hexokinase,EP2 mod,HKDC1 inh
COc1ccc2[nH]c(=O)c(CN(C3CCCCC3)C(c3nnnn3C(C)(C)C)C(C)C)cc2c1 (stereo not drawn),·,·,4.7,·,5.4,·
O=C(CSc1nnc(-c2ccccc2)o1)Nc1ccc(Br)cc1Br,·,·,7.0,·,-19.6,·
Brc1ccc(-c2csc(NNC3=NCCCCC3)n2)cc1,88.3*,37.1,13.7,5.0,-10.3,-1.4
COc1ccc(CC(=O)NNC(=O)Cc2ccc(OC)cc2)cc1,29.2,·,8.1,-2.2,-1.3,·
CC(C)(C)NC(=O)NC(=O)CSc1n[nH]c(-c2ccccc2Br)n1,62.9*,-6.3,4.1,-1.5,19.2,-0.6
CC(C)n1c(=O)n(CC(=O)N2CCNC(=O)C2(C)C)c2cccnc21,·,·,·,·,-8.0,·
COc1c(-c2coc3cc4c(cc3c2=O)CC(O)C(C)(C)O4)ccc2c1C=CC(C)(C)O2 (stereo not drawn),·,·,91.8*,·,-52.5,·
N=C1[C@H](O)[C@]2(I)c3ccccc3N3C(=N)[C@H](O)[C@@H]4c5ccccc5N1[C@@H]4[C@@H]32,·,·,68.0*,·,7.3,·
COc1ccc(-c2n[nH]c(=S)n2-c2ccc(C)cc2)cc1,6.5,50.7,2.3,-6.8,6.2,-5.4
O=C(C[n+]1cccc(CNC(=O)c2ccc(OC(F)F)cc2)c1)c1ccccc1,61.0*,-10.7,8.7,-0.9,-7.1,4.8
O=S1(=O)N=C(SCCO)c2ccccc21,92.2*,5.1,8.4,6.2,25.4,-6.5
CCN1CCN(c2ncnc3sc4c(c23)CCC4)CC1,·,·,12.8,·,-27.6,·
COc1ccc(-c2cc(C(=O)OCC(C)=O)c3ccccc3n2)cc1Br,·,·,12.2,·,-3.2,·
Cc1ccccc1C(=O)N1CCN=C1SCc1ccc([N+](=O)[O-])cc1,68.5*,-2.7,4.8,-11.3,15.3,-1.9
COc1ccc(CCNc2nc(-c3sc(C)nc3C)cs2)cc1OC,79.9*,3.4,8.0,2.9,-18.7,-7.1
Cc1cc(C)cc(NC(=O)Cc2ccc(S(=O)(=O)N3CCCC3)s2)c1,·,5.5,·,·,·,0.7
Cc1ccc(C(=O)C(c2ccccc2)N2Cc3ccccc3C2=N)cc1 (stereo not drawn),-13.2,64.9*,7.8,12.6,-8.1,1.4
COC(=O)C12CC3CC(C1)CC(n1cnc(Cl)n1)(C3)C2,-3.3,2.3,6.7,3.3,2.9,0.1
Fc1ccc(-[n+]2nc(Nc3ccccc3)sc2-c2c(Cl)cccc2Cl)cc1,4.0,63.7*,·,·,·,1.7
Cc1ccc(C2=NNC(C(O)C(O)C(O)C(O)CO)S2)cc1 (stereo not drawn),90.4*,-7.2,12.0,-8.2,0.8,-1.9
CCn1c(C)[n+](CC(O)COCC2CC=CCC2)c2ccccc21 (stereo not drawn),104.3*,-14.3,6.8,2.0,23.7,2.0
O=[N+]([O-])c1cc2c(cc1/C=N/n1c(-c3ccccc3)n[nH]c1=S)OCO2,106.0*,38.2,2.2,-3.5,21.7,6.5
CC(=O)Nc1ccc(N/C(C)=C/C(=O)c2cccnc2)cc1,8.4,-0.1,4.8,-21.5,3.8,1.3
CSc1nc(SCCO)c2sc3nc(-c4ccco4)c4c(c3c2n1)CC(C)(C)OC4,76.4*,34.3,·,-9.1,7.5,21.3
Cc1ccc(-c2oc3ncnc(N)c3c2-c2ccc(C)cc2)cc1,31.0,-9.2,4.8,-2.6,60.8*,-8.9
S=c1[nH]nc(-c2cccnc2)n1/N=C/C=C/c1ccccc1,67.4*,19.4,7.0,-13.0,7.4,-2.9
O=C(CN1Cc2ccccc2C1=O)NC1(c2ccc(F)cc2)CCCC1,·,·,·,·,17.5,·
Nc1nn(-c2ccccc2)c2ccc([N+](=O)[O-])cc12,29.2,10.3,·,·,·,-1.6
CC(=O)NC(CSc1cc(C)nc2ccc(Br)cc12)C(=O)O (stereo not drawn),-53.2,7.5,11.8,-23.0,64.2*,-0.3
